High-throughput results as filed in PubChem.
T cruzi repl = T. cruzi replication inhibition. T. cruzi beta-gal in NIH3T3, luminescence, 90 h. inhibition, % (no concentration beside the values). hit rate 1.4% among 300,000;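 active means mean inhibition across valid replicates above about 55%, limit read from the data; inconclusive means mean below that limit but half or more replicates reach it; inactive means mean below it, under half of replicates reach it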;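 further: signal also drops with host cell toxicity which is not excluded here; higher percent means less beta-gal luminescence so fewer parasites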
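System: NIH/3T3 fibroblasts plus reporter T. cruzi. Medium: DMEM plus 2% FBS. Probe or stimulus: 5000 reporter trypomastigotes per well. Compound: single 50 nL compound addition per well in DMSO. Incubation: co-culture of at least 90 h after 3 h attachment. Detection: GalScreen β-gal luminescence, detergent lysis, 60 min. Evaluation: parasite load inhibition, %.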
Beta cell apopt = beta cell apoptosis inhibition. INS-1E cytokine-induced death, ATP luminescence, 48 h; percent of positive-control rescue, neutral wells zero. protection from apoptosis, % (test concentration not listed). hit rate 0.8% among 300,000;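 active means Every replicate reaches about 75%, or at least half do and their mean reaches it too, limit read from the data; inconclusive means At least half of replicates reach the limit but their mean does not; inactive means Under half of replicates reach the limit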;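 further: higher means more ATP so stronger rescue from cytokine killing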
UPR CHOP act = activators of apoptotic arm of unfolded protein response (CHOP); CHO-CHOP luciferase reporter, UPR activation, luminescence; percent of tunicamycin response over DMSO baseline; hit rate 0.34% among 330,000; activation, % at 10 µM;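 active means at 10 µM dose, activation of 40% or more, normalized to positive control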
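Test system: CHO CHOP reporter cells. Input: 500 CHO-CHOP cells per well. Medium: F12 with 10% FBS. Technique: luciferase luminescence. Measure: percent activation relative to tunicamycin control. Dosing: 10 µM compound, 0.5% DMSO. Timing: 16-18 h cell attachment, then 6 h compound exposure, 37 °C.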
CSC inhib = cancer stem cell inhibition. hit rate 1.1% among 300,000. cancer stem cell-like cells viability, luminescence. inhibition, % at 7.5 µM; in the data active means inhibition above about 75%; inconclusive means no clear call, values can overlap the other calls; tested in HMLE shEcad cells
Mdm2 MdmX PPI = inhibitors of human Mdm2/MdmX interaction. O15151+Q00987. SaOS-2 split-luciferase Mdm2/MdmX complementation, luminescence. inhibition, % at 8 µM. hit rate 3% among 330,000. AID 485346;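 active means inhibition of at least 50% at 8 µM in the primary screen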
Target sequence (O15151 whole entry, looked up): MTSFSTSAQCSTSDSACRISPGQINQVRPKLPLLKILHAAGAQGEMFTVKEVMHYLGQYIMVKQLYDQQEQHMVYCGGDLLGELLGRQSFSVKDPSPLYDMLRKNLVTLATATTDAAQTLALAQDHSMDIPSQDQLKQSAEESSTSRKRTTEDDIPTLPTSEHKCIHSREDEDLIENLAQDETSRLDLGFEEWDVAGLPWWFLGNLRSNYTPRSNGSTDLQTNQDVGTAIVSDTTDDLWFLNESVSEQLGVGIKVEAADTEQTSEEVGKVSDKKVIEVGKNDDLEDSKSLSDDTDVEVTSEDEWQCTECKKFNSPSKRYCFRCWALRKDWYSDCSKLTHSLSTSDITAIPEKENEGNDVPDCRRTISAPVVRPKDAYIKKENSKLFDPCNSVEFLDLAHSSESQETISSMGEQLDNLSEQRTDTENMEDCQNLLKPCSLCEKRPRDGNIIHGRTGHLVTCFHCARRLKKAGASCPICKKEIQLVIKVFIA
Target sequence (Q00987 whole entry, looked up): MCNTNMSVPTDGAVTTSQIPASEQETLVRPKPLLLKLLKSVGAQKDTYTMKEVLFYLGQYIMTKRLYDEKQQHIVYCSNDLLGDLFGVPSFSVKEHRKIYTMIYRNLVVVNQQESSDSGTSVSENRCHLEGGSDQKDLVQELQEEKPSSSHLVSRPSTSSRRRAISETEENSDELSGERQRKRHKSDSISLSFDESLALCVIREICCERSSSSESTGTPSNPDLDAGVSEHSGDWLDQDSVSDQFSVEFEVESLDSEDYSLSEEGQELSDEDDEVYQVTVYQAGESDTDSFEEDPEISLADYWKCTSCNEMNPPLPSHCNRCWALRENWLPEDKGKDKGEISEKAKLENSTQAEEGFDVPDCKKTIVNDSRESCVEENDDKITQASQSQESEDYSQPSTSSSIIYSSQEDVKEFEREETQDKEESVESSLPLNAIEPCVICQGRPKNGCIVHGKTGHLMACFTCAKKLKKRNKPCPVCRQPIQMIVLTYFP
UPR XBP1 act = adaptive UPR (XBP1) activation; CHO-XBP1 luciferase reporter, IRE1-XBP1 UPR activation, luminescence; percent of tunicamycin response, DMSO as zero; activation, % at 20 µM; hit rate 0.33% among 330,000; AID 463104;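 active means versus positive control, 20 µM dose yields 30% or more activation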
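Material: IRE1-XBP1 luciferase reporter CHO line / Quantity: one thousand reporter cells per well / Buffer or medium: F12 with 10% serum / Compound: 20 µM single concentration, DMSO 1% / Times: 6 h treatment, 37 °C / Detection: Steady-Glo luciferase glow luminescence, 10 min after reagent addition / Benchmarks: tunicamycin high, DMSO low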
Large screens that a line does not name were inactive. Sampled rows, rich in hits. Any-hit rate of the full collection: about 5%.

COc1cc(OC)nc(-n2ncc(Br)c(Br)c2=O)n1	Beta cell apopt 99.2, CSC inhib 106.6 (no result: T cruzi repl, UPR CHOP act, Mdm2 MdmX PPI, UPR XBP1 act)
CC(C)C[C@H]1CN=C(Nc2ccccc2)N1CCC(C)c1ccccc1 (some centres undefined)	Beta cell apopt 103 (no result: T cruzi repl)
O=c1cc(COc2ccccc2[N+](=O)[O-])nc2sccn12	none
Cc1cccn2c(=O)c3cc(C(=O)NCc4ccco4)c(=N)n(CCc4ccccc4)c3nc12	none (no result: T cruzi repl, Beta cell apopt, CSC inhib)
O=C(CCCC(=O)c1ccc(F)cc1)c1ccc(F)cc1	none
CCCCN(C(=O)CSc1nnc(-c2ccccc2OC)n1C)c1c(N)n(Cc2ccccc2)c(=O)[nH]c1=O	none
CCN(c1ccccc1)S(=O)(=O)c1cc(C(=O)Nc2ccc(Br)cc2)ccc1F	T cruzi repl 56.8
CC(C)(C)OC(=O)N/N=C\c1ccc([N+](=O)[O-])s1	T cruzi repl 57
Cc1ccc(C(=O)N/N=C/c2ccc([N+](=O)[O-])s2)cc1	T cruzi repl 58
O=C(Nc1ncc(S(=O)(=O)c2ccc([N+](=O)[O-])cc2)s1)c1cccc2ccccc12	T cruzi repl 58, CSC inhib 112
CN(C)CCCN(C(=O)c1ccc(C(=O)c2ccccc2)cc1)c1nc2c(F)cccc2s1	none
O=C(COc1cc2oc(=O)c3c(c2cc1Cl)CCC3)NCCCN1CCCC1=O	none
CCOC(=O)c1ccc(NC(=O)CN2C(=O)CN(C(C)=O)C2=S)cc1	none (no result: Beta cell apopt)
Cc1ccc(-c2cc[n+](Cc3ccccc3)cc2)cc1	none (no result: T cruzi repl)
CCCNC1=C(N(C(C)=O)c2cccc(F)c2)C(=O)c2ccccc2C1=O	T cruzi repl 54.8, Beta cell apopt 125.5, CSC inhib 101.8 (no result: UPR CHOP act, Mdm2 MdmX PPI, UPR XBP1 act)
CC1(c2ccccc2)CC(C)(C)N2C(=O)C3(C(C#N)=C(N)Oc4cc(O)ccc43)c3cccc1c32 (centres undefined)	none
O=C(CSC1CN(C(c2ccccc2)c2ccccc2)C1)N/N=C/c1ccccc1	none
N#C/C(=C\c1c(Cl)cccc1Cl)c1nn(-c2ccccc2)c(-n2cccc2)c1C#N	T cruzi repl 59
Cc1ccc(C(=O)N/C(=C\c2ccc(-c3cc(Cl)ccc3Cl)o2)C(=O)NCc2cccnc2)cc1	none
CCC(C)NC(=O)C1c2ccccc2C(=O)N1Cc1ccc(F)cc1 (centres undefined)	none
O=C1CC2(CCN(C(=O)c3ccc(F)c(F)c3)CC2)Oc2ccccc21	none (no result: Beta cell apopt)
CC(C)C[C@H]1CN=C(Nc2ccccc2)N1CC1CCC1	none
COc1ccc(N2CCN(C(=O)NCc3ccc(OC)c(Cl)c3)CC2)cc1	none
O=[N+]([O-])c1nn(-c2ccc3c(c2)OCCO3)n(O)c1=NCCC1=CCCCC1	T cruzi repl 94, CSC inhib inconclusive
CCOc1ccc(CN2CCCC(CNC(=O)c3ccc(F)cc3)C2)cc1CO (centres undefined)	T cruzi repl 62.1
COc1cc(NC(C)=O)ccc1NC(=O)c1cc2ccccc2o1	none
CC(=O)c1ccc(N2CCN(S(=O)(=O)c3ccc4c(c3)CC(C)N4C(C)=O)CC2)cc1 (centres undefined)	Beta cell apopt 91
CCOC(=O)C1CCCN(C(=O)c2csc(-c3ccc4c(c3)CCO4)n2)C1 (centres undefined)	none
CC(NC(=O)c1cccc(Cn2cc([N+](=O)[O-])cn2)c1)c1ccc(C(C)(C)C)cc1 (centres undefined)	T cruzi repl 55.0
COc1ccc([C@H]2/C=C\CN(S(=O)(=O)c3ccc(C)cc3)[C@@H](C)C(=O)N2Cc2ccc(F)cc2)cc1	none
Cc1ccc(NC(=O)c2c(C(F)(F)F)nn(C)c2SCc2cccc(C(F)(F)F)c2)cc1C	T cruzi repl 59, Beta cell apopt 88
CC1Cc2cc(S(=O)(=O)N3CCC(C(=O)N4CCN(c5ccccc5F)CC4)CC3)ccc2N1C(=O)C1CC1 (centres undefined)	Beta cell apopt 75
COc1ccc(CN2CCN(Cc3nc4ccccc4s3)CC2CCO)c(C)c1C (centres undefined)	T cruzi repl 61
CCCn1c(Cc2ccccc2)nnc1SC(C)C(=O)NC1CC1 (centres undefined)	none (no result: T cruzi repl)
COc1ccc(CCN(Cc2cc3cccc(C)c3n3nnnc23)C(=O)c2ccncc2)cc1OC	none
N#Cc1c(Cl)cccc1N1CCC(C(N)=O)CC1	none
CCN(CC)S(=O)(=O)c1cccc(NC(=O)CC2CCCC2)c1	none
CN(Cc1ccc(N(C)C)cc1)C(=O)c1cc2ccccc2o1	none
Cc1nc(NC(=O)c2ccccc2)sc1-c1csc(Nc2ccc(Cl)cc2Cl)n1	none
Cc1cc(OCc2cc(C(=O)N3CCN(CC4CC4)CC3)no2)cc(C)c1Cl	none
O=[N+]([O-])c1nn(-c2ccc3c(c2)OCCO3)n(O)c1=NC1CCN(Cc2ccccc2)CC1	T cruzi repl 62.1
O=C(Nc1ccc(Cn2cccn2)cc1)c1ccc(COc2ccc(Br)cc2)cc1	none
CCN(CC)c1ccc(N=Cc2ccc([N+](=O)[O-])o2)cc1	Beta cell apopt 75
COc1ccc(N=C2SCC(c3ccc([N+](=O)[O-])cc3)=NN2CCO)cc1	none
CC(=NCc1cccc(Cl)c1)c1nc(-c2ccco2)oc1O	CSC inhib 100.2
OC(COc1ccc2ccccc2c1Br)Cn1ccnc1 (centres undefined)	T cruzi repl 63
Cc1cccc(NNC(=O)C(=O)NNc2cccc(C)c2)c1	CSC inhib 93
Cn1c(SCC(=O)NC2CC2)nnc1-c1ccc(Cl)cc1	none (no result: T cruzi repl)
O=C(Nc1ccc(Cl)cc1)Nc1nc(-c2ccccc2O)cs1	Beta cell apopt 109
O=c1c2cccc3c2c(nn1CN1CCOCC1)-c1ccccc1-3	none
CCOC(=O)/C(=C\c1ccc([N+](=O)[O-])o1)NC(=O)c1ccccc1	T cruzi repl 67.7
Cc1nn(-c2ccccn2)c2nc(-c3cccs3)cc(C(=O)NCc3ccco3)c12	none
COc1cc(/C=N/NC(=O)c2ccc(CN(C)S(=O)(=O)c3ccc(C)cc3)cc2)ccc1O	CSC inhib 78
Nc1ncc2c(n1)-c1cc(Cl)ccc1SC2	T cruzi repl 72
C=CCN(C(=O)CCc1ccccc1OC)c1nc(-c2ccc(S(C)(=O)=O)cc2)cs1	T cruzi repl 66 (no result: Beta cell apopt)
COc1cc(NC(=O)c2ccccn2)cc(OC)c1OC	none
Cc1ccc(-c2cc(C(F)F)n3ncc(C(=O)N4CCN(c5ccccn5)CC4)c3n2)cc1	T cruzi repl 60
C=C(C)c1cccc(C(C)(C)NC(=O)NC2CCN(Cc3ccccc3)CC2)c1	T cruzi repl 55
CCC(C)C(NC(=O)C1CCC(C)CC1)C(=O)Nc1ccc(OC)cc1 (centres undefined)	none
COCCCn1c(=N)c(C(N)=S)cc2c(=O)n3cccc(C)c3nc21	T cruzi repl 68
O=S(=O)(Nc1ccc(N=Nc2ccc(O)c3ccccc23)cc1)c1ccccc1	CSC inhib 79.2
O=C(N/N=C/c1ccccc1)c1ccc(N2CCCC2=O)cc1	none
